Assay type in all cases: functional
For experiment [1], the species on record is Cavia porcellus. The experiment can be described thus: Open epicutaneous test for sensitization as average skin reaction in presence of bihapten 1 as sensitizer on guinea pigs; Value indicates number of animals. The procedure, abridged: (§1)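 Female Himalayan spotted guinea pigs (300–500 g) sensitized with three intradermal nuchal injections (0.1 mL) on alternate days of the hapten (2.5% w/v) emulsified 1:1 in Freund's complete adjuvant/saline. Elicitation by open epicutaneous test with the hapten at 2% w/v in 4:1 acetone/olive oil. Eight animals per group, with FCA-treated controls. Average skin reaction is the sum of test scores divided by the number of animals tested.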

The species named for experiment [2] is Cavia porcellus. In words: Open epicutaneous test for sensitization in presence of bihapten 1 as sensitizer on guinea pigs as number of positive animals responded. The procedure, abridged: as §1
Experiment [3] is filed under the species Cavia porcellus. In words: Open epicutaneous test for sensitization in presence of bihapten 1 as sensitizer on guinea pigs with skin intensity test scale (erythema plus swelling going well beyond the); Value indicates number of animals. The procedure, abridged:
as §1

Experiment [4] is filed under the species Cavia porcellus. In words: Open epicutaneous test for sensitization in presence of lactone 8 (pretreated with bihapten 1)as sensitizer on guinea pigs with skin intensity test scale (definite erythema covering the whole test area); Value indicates number of animals. Summed up:
as §1

The species entered for experiment [5] is Cavia porcellus. The experiment can be described thus: Open epicutaneous test for sensitization in presence of lactone 8 as sensitizer on guinea pigs with skin intensity test scale (erythema plus swelling going well beyond); Value indicates number of animals. Summed up: as §1
For experiment [6], the species on record is Cavia porcellus. In words: Open epicutaneous test for sensitization as average skin reaction in presence of lactone 8 as sensitizer on guinea pigs; Value indicates number of animals. Summed up:
as §1

The species named for experiment [7] is Cavia porcellus. In words: Open epicutaneous test for sensitization in presence of lactone 8 (pretreated with bihapten 1)as sensitizer on guinea pigs with skin intensity test scale (no reaction); Value indicates number of animals. The procedure, abridged:
as §1

The species named for experiment [8] is Cavia porcellus. In words: Open epicutaneous test for sensitization in presence of lactone 8 as sensitizer on guinea pigs with skin intensity test scale (erythema plus swelling of the test area); Value indicates number of animals. Summed up: as §1
The species named for experiment [9] is Cavia porcellus. The experiment can be described thus: Open epicutaneous test for sensitization in presence of lactone 8 as sensitizer on guinea pigs with skin intensity test scale (slight erythema not covering the whole test area); Value indicates number of animals. Summed up: as §1
For experiment [10], the species on record is Cavia porcellus. The experiment can be described thus: Open epicutaneous test for sensitization in presence of bihapten 1 as sensitizer on guinea pigs with skin intensity test scale (slight erythema not covering the whole test area); Value indicates number of animals. Summed up:
as §1

The species named for experiment [11] is Cavia porcellus. The experiment can be described thus: Open epicutaneous test for sensitization in presence of lactone 8 as sensitizer on guinea pigs with skin intensity test scale (definite erythema covering the whole test area); Value indicates number of animals. The procedure, abridged: as §1
The species named for experiment [12] is Cavia porcellus. In words: Open epicutaneous test for sensitization in presence of bihapten 1 as sensitizer on guinea pigs with skin intensity test scale (definite erythema covering the whole test area); Value indicates number of animals. The procedure, abridged:
as §1

The species named for experiment [13] is Cavia porcellus. The experiment can be described thus: Open epicutaneous test for sensitization in presence of lactone 8 as sensitizer on guinea pigs with skin intensity test scale (no reaction); Value indicates number of animals. The procedure, abridged: as §1
For experiment [14], the species on record is Cavia porcellus. The experiment can be described thus: Open epicutaneous test for sensitization in presence of bihapten 1 as sensitizer on guinea pigs with skin intensity test scale (no reaction); Value indicates number of animals. Summed up:
as §1

For experiment [15], the species on record is Cavia porcellus. The experiment can be described thus: Open epicutaneous test for sensitization in presence of lactone 8 as sensitizer on guinea pigs as number of positive animals responded. The procedure, abridged:
as §1

Experiment [16] is filed under the species Cavia porcellus. In words: Open epicutaneous test for sensitization in presence of lactone 8 (pretreated with bihapten 1)as sensitizer on guinea pigs with skin intensity test scale (erythema plus swelling of the test area). Summed up: as §1
The species entered for experiment [17] is Cavia porcellus. The experiment can be described thus: Open cutaneous test for sensitization in presence of lactone 8 (pretreated with bihapten 1)as sensitizer on guinea pigs with skin intensity test scale (slight erythema not covering the whole test area); Value indicates number of animals. Summed up: as §1
The species named for experiment [18] is Cavia porcellus. The experiment can be described thus: Open epicutaneous test for sensitization as average skin reaction in presence of lactone 8 (pretreated with bihapten 1) as sensitizer on guinea pigs; Value indicates number of animals. Summed up: as §1
The species named for experiment [19] is Cavia porcellus. In words: Open epicutaneous test for sensitization in presence of bihapten 1 as sensitizer on guinea pigs with skin intensity test scale (erythema plus swelling of the test area); Value indicates number of animals. Summed up: as §1
The species entered for experiment [20] is Cavia porcellus. In words: Open epicutaneous test for sensitization in presence of lactone 8 (pretreated with bihapten 1) as sensitizer on guinea pigs as number of positive animals responded. The procedure, abridged: as §1
The species named for experiment [21] is Cavia porcellus. In words: Open epicutaneous test for sensitization in presence of lactone 8 (pretreated with bihapten 1)as sensitizer on guinea pigs with skin intensity test scale (erythema plus swelling going well beyond); Value indicates number of animals. The procedure, abridged: as §1
Experiment [22] is filed under the species Cavia porcellus. In words: Open cutaneous test for sensitization in presence of lactone 8 as sensitizer on guinea pigs with skin intensity test scale (erythema plus swelling of the test area); Value indicates number of animals. The procedure, abridged:
as §1

The species named for experiment [23] is Cavia porcellus. In words: Open cutaneous test for sensitization in presence of lactone 8 as sensitizer on guinea pigs with skin intensity test scale (erythema plus swelling going well beyond); Value indicates number of animals. The procedure, abridged:
as §1

The species named for experiment [24] is Cavia porcellus. The experiment can be described thus: Open epicutaneous test for sensitization in presence of lactone 8 (pretreated with bihapten 1) as sensitizer on guinea pigs with skin intensity test scale (erythema plus swelling going well beyond); Value indicates number of animals. Summed up: as §1
For experiment [25], the species on record is Cavia porcellus. In words: Open cutaneous test for sensitization in presence of lactone 8 as sensitizer on guinea pigs with skin intensity test scale (slight erythema not covering the whole test area); Value indicates number of animals. Summed up:
as §1

For experiment [26], the species on record is Cavia porcellus. The experiment can be described thus: Open cutaneous test for sensitization in presence of lactone 8 as sensitizer on guinea pigs with skin intensity test scale (no reaction); Value indicates number of animals. The procedure, abridged: as §1
For experiment [27], the species on record is Cavia porcellus. The experiment can be described thus: Open epicutaneous test for sensitization in presence of lactone 8 (pretreated with bihapten 1) as sensitizer on guinea pigs with skin intensity test scale (no reaction); Value indicates number of animals. Summed up:
as §1

The species entered for experiment [28] is Cavia porcellus. In words: Open epicutaneous test for sensitization in presence of bihapten 1 as sensitizer on guinea pigs with skin intensity test scale (erythema plus swelling going well beyond); Value indicates number of animals. The procedure, abridged:
as §1

For experiment [29], the species on record is Cavia porcellus. In words: Open cutaneous test for sensitization in presence of lactone 8 as sensitizer on guinea pigs with skin intensity test scale (definite erythema covering the whole test area); Value indicates number of animals. Summed up:
as §1

Experiment [30] is filed under the species Cavia porcellus. In words: Open epicutaneous test for sensitization in presence of lactone 8 (pretreated with bihapten 1) as sensitizer on guinea pigs with skin intensity test scale (erythema plus swelling of the test area); Value indicates number of animals. Summed up: as §1
For experiment [31], the species on record is Cavia porcellus. In words: Open epicutaneous test for sensitization in presence of lactone 8 (pretreated with bihapten 1) as sensitizer on guinea pigs with skin intensity test scale (slight erythema not covering the whole test area); Value indicates number of animals. Summed up:
as §1

The species named for experiment [32] is Cavia porcellus. The experiment can be described thus: Open epicutaneous test for sensitization in presence of lactone 8 (pretreated with bihapten 1) as sensitizer on guinea pigs with skin intensity test scale (definite erythema covering the whole test area); Value indicates number of animals. Summed up:
as §1

Regarding `C=C1CC(CCCCCCCCCc2cccc(O)c2O)OC1=O` (configuration not stated), the “Average for skin reaction” value in the experiment filed under Cavia porcellus [1] is recorded as 1; in the experiment listed under Cavia porcellus [6] it was 1.6; in the experiment listed under Cavia porcellus [18], 1. Also, the “No. of positive animals” value in the experiment listed under Cavia porcellus [2], in the experiment filed under Cavia porcellus [15] and in the experiment filed under Cavia porcellus [20] was 8 throughout. Moreover, the Skin reaction in the experiment filed under Cavia porcellus [3] is on record as 0; in the experiment listed under Cavia porcellus [4], 8; in the experiment filed under Cavia porcellus [5] it was 0; in the experiment listed under Cavia porcellus [7] it was 0; in the experiment filed under Cavia porcellus [8] it was 5; in the experiment listed under Cavia porcellus [9], 0. Further, the Skin reaction is listed as 0 in the experiment listed under Cavia porcellus [10]; 3 in the experiment listed under Cavia porcellus [11]; 8 in the experiment filed under Cavia porcellus [12]; 0 in the experiment filed under Cavia porcellus [13]; 0 in the experiment listed under Cavia porcellus [14]; 0 in the experiment listed under Cavia porcellus [16]. Besides, the Skin reaction in the experiment listed under Cavia porcellus [17], in the experiment filed under Cavia porcellus [19] and in the experiment listed under Cavia porcellus [21] was 0 in each case.
On to `C=C1CC(CCCCCCCCCc2cccc(OC)c2OC)OC1=O` (configuration not stated), for which the entries for the “Average for skin reaction” value in the experiment listed under Cavia porcellus [1], in the experiment filed under Cavia porcellus [6] and in the experiment filed under Cavia porcellus [18] were 0, 3 and 0.6, respectively. Moreover, the Skin reaction in the experiment listed under Cavia porcellus [22] was 0; in the experiment listed under Cavia porcellus [23], 8; in the experiment listed under Cavia porcellus [24], 0; in the experiment listed under Cavia porcellus [25] it was 0; in the experiment filed under Cavia porcellus [26], 0; in the experiment filed under Cavia porcellus [10] it was 0. For the same compound, the Skin reaction in the experiment filed under Cavia porcellus [12], in the experiment listed under Cavia porcellus [14], in the experiment filed under Cavia porcellus [27], in the experiment listed under Cavia porcellus [19], in the experiment filed under Cavia porcellus [28] and in the experiment listed under Cavia porcellus [29] was 0 each time. The Skin reaction in the experiment listed under Cavia porcellus [30] is on record as 0; in the experiment listed under Cavia porcellus [31] it was 6; in the experiment listed under Cavia porcellus [32], 2. In addition, the “No. of positive animals” value in the experiment listed under Cavia porcellus [2] is given as 0; in the experiment filed under Cavia porcellus [15], 8; in the experiment listed under Cavia porcellus [20] it was 8.
